Data as given in PMC3038628 (Journal of molecular biology, 2010).
Changes are numbered by the printed parent chain. Numbers in names are those of the source.

B1: F165D: α-TTP mutant, Phe165 to Asp (helix A8) (protein, UniProt P49638 1-278, looked up, variant F165D)
Alpha-tocopherol transfer …: MAEARSQPSAGPQLNALPDHSPLLQPGLAALRRRAREAGVPLAPLPLTDSFLLRFLRARDFDLDLAWRLLKNYYKWRAECPEISADLHPRSIIGLLKAGYHGVLRSRDPTGSKVLIYRIAHWDPKVFTAYDVFRVSLITSELIVQEVETQRNGIKAIFDLEGWQDSHAFQITPSVAKKIAAVLTDSFPLKVRGIHLINEPVIFHAVFSMIKPFLTEKIKERIHMHGNNYKQSLLQHFPDILPLEYGGEEFSMEDICQEWTNFIMKSEDYLSSISESIQ
B2: F169A: α-TTP mutant, Phe169 to Ala (protein, UniProt P49638 1-278, looked up, variant F169A)
Alpha-tocopherol transfer …: B1 Alpha-tocopherol transfer … with D165F, F169A
B3: F165A: α-TTP mutant, Phe165 to Ala (protein, UniProt P49638 1-278, looked up, variant F165A)
Alpha-tocopherol transfer …: B1 Alpha-tocopherol transfer … with D165A
B4: K217A: α-TTP mutant, surface Lys217 (helix A11) to Ala (protein, UniProt P49638 1-278, looked up, variant K217A)
Alpha-tocopherol transfer …: B1 Alpha-tocopherol transfer … with D165F, K217A
B5: F169D: α-TTP mutant, Phe169 to Asp (helix A8) (protein, UniProt P49638 1-278, looked up, variant F169D)
Alpha-tocopherol transfer …: B1 Alpha-tocopherol transfer … with D165F, F169D

Tested on: not listed separately
Experiment: FRET assay of NBD-Toc transfer from α-TTP variants to SUVs
Format: biochemical
Conditions: PC vesicles; 0.225 μM NBD-Toc, 2 μM α-TTP, 100 μM vesicles; room temperature
Method in brief: (§1)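 Each protein (4 μM) was preloaded with 0.45 μM NBD-Toc for 15 min in SET buffer (pH 7.4). It was then stopped-flow mixed at room temperature with 200 μM acceptor vesicles of 97% liver PC and 3% TRITC-PE (finals 0.225 μM, 2 μM, 100 μM). Vesicles were sonicated SUVs (~60 nm) or extruded LUVs (150 nm). NBD quench was normalised to initial fluorescence and fitted single-exponentially.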

Molecule	Rate of NBD-Toc transfer to SUV, Rate [s⁻¹]
B1	0.013 ± 0.001
B2	0.067 ± 0.006
B3	0.037 ± 0.002
B4	0.130 ± 0.011
B5	0.015 ± 0.002

Same assay, conditions: reduction relative to wild type

Molecule	Reduction of rate of transfer to SUVs [%]
B1	90
B2	47
B3	71
B5	88

Same assay, conditions: relative to wild type

Molecule	Rate of NBD-Toc transfer to SUV, Rate^mut/Rate^wt [%]
B1	10
B2	53
B3	29
B4	102
B5	12

Tested on: not listed separately
Experiment: FRET assay of NBD-Toc transfer from α-TTP variants to LUVs
Format: biochemical
Conditions: PC vesicles; 0.225 μM NBD-Toc, 2 μM α-TTP, 100 μM vesicles; room temperature
Method in brief: as §1

Molecule	Rate of NBD-Toc transfer to LUV, Rate [s⁻¹]
B1	0.009 ± 0.005
B2	0.008 ± 0.002
B3	0.005 ± 0.002
B4	0.010 ± 0.004

Same assay, conditions: relative to wild type

Molecule	Rate of NBD-Toc transfer to LUV, Rate^mut/Rate^wt [%]
B1	56
B2	48
B3	34
B4	62
B5	0

Tested on: not listed separately
Experiment: Dual polarization interferometry of protein adsorption to immobilized bilayer
Format: binding
Conditions: 0.50 μM protein injection
Method in brief: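 Recombinant α-TTP (E. coli BL21(DE3), glutathione affinity, thrombin-cleaved) was dialysed 1 h at 4 °C into pH 7.4 phosphate/137 mM NaCl buffer. It was injected at 25 μl/min for 8 min over a 90:10 DOPC:DOPS bilayer on a silicon oxynitride chip at 20 °C. Adsorbed mass was measured at 0.5 and 1.0 μM in quadruplicate, two channels each. Kd came from fitting Bmax against concentration.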

Molecule	Ads^mut/Ads^wt (0.50 μM injection)
B1	0.11
B2	0.33
B3	0.37
B4	1.71
B5	0.18

Same assay, conditions: 1.0 μM protein injection

Molecule	Ads^mut/Ads^wt (1.0 μM injection)
B1	0.19
B2	0.51
B3	0.45
B4	1.80
B5	0.23

Same assay, conditions: injection concentration not stated

Adsorption/binding to immobilized bilayers by DPI, % of wild type [%]	Molecule
11	B1
171	B4

Same assay, conditions: printed "for LUVs"

Binding to immobilized bilayers, % of WT [%]	Molecule
180	B4

Same assay, conditions: printed "for SUVs"

Binding to immobilized bilayers, % of WT [%]	Molecule
171	B4

Same assay, conditions: relative to wild type

Molecule	Fold change in affinity
B1	12.2
B3	5.1
B5	14.3

Tested on: HepG2 cells
Experiment: α-TTP-induced secretion of NBD-tocopherol from cultured hepatocytes
Format: cell-based, Human
Conditions: transiently transfected HepG2; NBD-Toc fluorescence
Method in brief: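 HepG2/C3A cells on collagen-coated coverslips (DMEM, 10% FBS) were transiently transfected with α-TTP variants in pcDNA3.1, with mock controls. At 30 h they received 5 μM lipoprotein-complexed NBD-tocopherol for 16–18 h at 37 °C, then 4 h in normal medium for secretion. Cells were fixed, permeabilised and DAPI-stained. NBD fluorescence was imaged at 40× over >14 fields per slide, normalised to cell number; expression was checked by Western blot.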

Molecule	Inhibition of tocopherol secretion as compared to the wild-type TTP [fold]
B2	2
B5	5

Tested on: not listed separately
Experiment: Filtration
Format: binding
Conditions: compared with wild type
Method in brief: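 Recombinant α-TTP (31.5 μg) was incubated with increasing concentrations of sonicated SUVs or extruded 150 nm LUVs in SET buffer for 30 min at room temperature. Mixtures were spun through 100 kDa-cutoff filters at 10,000g for 20 min to separate vesicle-bound from free protein. Protein was resolved on gels, stained with colloidal Coomassie and quantified by band densitometry.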

Vesicle binding to SUVs (in words)	Molecule
diminished vesicle binding	B1
diminished vesicle binding	B2
diminished vesicle binding	B3
essentially indistinguishable	B4

Biological target: α-tocopherol transfer protein (α-TTP)
Experiment: not given
Conditions: cited from earlier work

Molecule	Kd [nM]
Cc1c(C)c2c(c(C)c1O)CC[C@@](C)(CCC[C@H](C)CCC[C@H](C)CCCC(C)C)O2 [α-tocopherol]	~25
